# Assay outcomes deposited in PubChem BioAssay by several laboratories.
# HIV Env fusion: HIV envelope-mediated fusion inhibition. HeLa-JRFL Env/CEM21 cell fusion, luciferase. inhibition, % at 12.3 µM. hit rate 1.1% among 360,000;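 active = mean replicate inhibition score of at least 50 and every replicate individually at or above 50; inconclusive = only one of the two criteria met; inactive = mean below 50 and not all replicates reaching 50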;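 also: 0% = plate neutral controls and 100% = maraviroc near 300 nM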
# PAX8 inh HTS: lowers PAX8-driven luciferase in RMG-I cells; RMG-I TPO-luciferase reporter, SteadyGlo, 24 h; inhibition, % at 12.6 µM; hit rate 1.2% among 360,000; AID 652154;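 active = mean replicate inhibition at least 60% with every replicate also reaching 60%; inconclusive = only one of the two criteria is met; inactive = mean below 60% and not all replicates reaching 60%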;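 also: luciferase light reporting Pax8 driven TPO promoter activity; plate controls were median of neutral control wells for no effect and mitoxantrone controls for full effect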
# PfHsp90 set2: growth inhibition of yeast expressing Plasmodium Hsp90; S. cerevisiae expressing PfHsp90, BacTiter-Glo ATP, 48 h; yeast lacking PDR1 and PDR3 efflux regulators; inhibition, % at 9.4 µM; hit rate 0.32% among 310,000;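 active = every replicate shows inhibition above about 80%, whatever the replicate mean, limit read from the data; inconclusive = mean inhibition reaches the set limit but some replicate falls short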;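 also: 0% = DMSO neutral controls and 100% = 20 µM radicicol positive controls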
# Rtt109 Vps75: C. albicans Rtt109 histone acetyltransferase inhibition; inhibition, % at 34.9 µM; hit rate 0.16% among 330,000; Q5AAJ8; purified Rtt109/Vps75, ThioGlo CoA-SH fluorescence, 4 h;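 active = inhibition of at least 50% in every replicate; inconclusive = best replicate reaches 50% inhibition but some replicates fall short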
# Target sequence (Q5AAJ8 whole entry, looked up): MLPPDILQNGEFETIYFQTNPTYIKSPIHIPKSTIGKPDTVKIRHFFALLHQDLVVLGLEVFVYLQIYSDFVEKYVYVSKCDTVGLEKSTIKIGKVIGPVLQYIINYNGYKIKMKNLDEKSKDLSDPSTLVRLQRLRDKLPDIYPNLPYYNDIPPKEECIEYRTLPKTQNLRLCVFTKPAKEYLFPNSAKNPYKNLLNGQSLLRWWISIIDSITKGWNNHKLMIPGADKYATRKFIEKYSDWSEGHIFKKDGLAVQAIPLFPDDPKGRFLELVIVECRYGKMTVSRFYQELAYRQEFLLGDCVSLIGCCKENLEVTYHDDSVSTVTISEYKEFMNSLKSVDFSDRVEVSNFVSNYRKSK
# Arr AP2 block: inhibitors of human beta-arrestin and AP2 interaction | FITC-arrestin peptide / GST-AP2 beads, flow cytometry; AP2 beta2 appendage carries R879A mutation | inhibition, % at 10 µM | hit rate 0.31% among 340,000;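 active = inhibition above a set limit, near 3 SD of compounds lacking own fluorescence, cut at about 54% in these data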;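 also: plate controls were DMSO wells for no effect and 5 µM unlabelled arrestin peptide for full effect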
#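 System: GST-AP2 R879A glutathione beads | Also added: FITC-arrestin peptide, 50 nM | Times: 12 min plus 1 h, RT | Signal: Bead flow cytometry, FITC channel | Buffer or medium: PBS with 0.05% Tween 20 and 0.1% BSA | Read-out basis: Percent drop in bead-associated FITC signal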
# N-glyco inh: blocks N-linked glycosylation in D54 reporter cells; D54 ERlucT glycosylation luciferase reporter, 24 h; percent of 100 nM tunicamycin response; reporter increase, % at 12.5 µM; hit rate 0.23% among 360,000; AID 588692;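 active = mean luciferase reporter signal, scaled so untreated is 0 and the glycosylation-blocking control 100, at or above a set limit in every replicate; inconclusive = mean reaches the limit but not every replicate does; inactive = mean below the limit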;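 also: luciferase carries N-glycosylation sites so blocking glycosylation raises the light; 0% = median of neutral control wells and 100% = median of 100 nM tunicamycin wells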
# * = called active by the depositor; ? = inconclusive; / = no result shown; [ ] = remark or other dose. An excerpt weighted towards active compounds, which were near 2.3% of everything screened.
SMILES,HIV Env fusion,PAX8 inh HTS,PfHsp90 set2,Rtt109 Vps75,Arr AP2 block,N-glyco inh
COC(=O)[C@]12CCCCC=C1N(Cc1ccco1)C(=O)[C@H](CC(=O)N1CCN(C(=O)c3ccco3)CC1)C2,2,85*,/,/,/,/
COc1ccc2c(c1)[C@]1(C(=O)N2C)C2=C(CCCC2=O)Oc2cc(C)oc(=O)c21,65*,6,/,/,/,/
Cc1cc(C(=O)Nc2ccncc2)c(C)o1,-52,-3,/,51*,-7,3
Cc1ccnc(NC(=O)c2cccc(S(=O)(=O)N3CCN(c4ccccc4)CC3)c2)c1,-35,-42,10,1,-11,-16
CO[C@H]1CN(C)C(=O)c2ccc(NC(=O)Nc3cccc(Cl)c3)cc2OC[C@@H](C)NC[C@H]1C,5[16.7 µM],-3,/,/,/,/
CCOC(=O)C1CCN(c2c(N3CCN(Cc4ccccc4)CC3)c(=O)c2=O)CC1,10,11,-7,5,15,28*
C[C@@H]1CCCCO[C@@H](CN(C)Cc2ccc(Cl)c(Cl)c2)[C@@H](C)CN([C@@H](C)CO)C(=O)c2cc(NC(=O)Nc3ccc(C(F)(F)F)cc3)ccc2O1,22[16.7 µM],73*,/,/,/,/
O=C(N[C@H]1CC[C@H](CC(=O)N2CCCCC2)O[C@@H]1CO)c1ccc2c(c1)OCO2,6[16.7 µM],2,/,/,/,/
Brc1ccc(N=Nc2ccc3ccccc3n2)cc1,29,79*,-21,-5,-4,-19
C[C@H](CO)N1C[C@H](C)[C@H](CN(C)S(C)(=O)=O)OCc2ccccc2-c2c(n(C)c3ccccc23)C1=O,19[16.7 µM],-2,/,/,/,1
Cc1cccc(C)c1N=Nc1c(C)cc(O)cc1C,-11,-55,112*,1,8,-3
N#CCCN(C(=O)CN1CCN(S(=O)(=O)c2ccc(Cl)s2)CC1)c1ccc(F)cc1,62*,1,-14,2,-4,1
COc1cccc(NC(=O)N(C)C[C@@H]2Oc3ncc(C#Cc4ccc(F)cc4)cc3C(=O)N([C@H](C)CO)C[C@@H]2C)c1,19[16.7 µM],/,/,/,/,/
COC(=O)C1=C(C)NC2=C(C(=O)c3ccccc32)C1c1cccc(OC)c1 (stereo not drawn),10,-2,-15,0,-18,-1
CCCN(C)C[C@H]1OCCCC[C@@H](C)Oc2ccc(NC(=O)Cc3ccccc3)cc2C(=O)N([C@@H](C)CO)C[C@H]1C,-8[16.7 µM],47,/,/,/,/
Cc1ccc(NC(=S)N(CCCN2CCOCC2)Cc2ccccn2)cc1,/,110*,-10,0,-2,1
C[C@@H]1CN([C@@H](C)CO)C(=O)c2c(c3ccccc3n2C)-c2ccccc2CO[C@@H]1CN(C)C(=O)CCC(F)(F)F,-15[16.7 µM],-2,/,/,/,/
Cn1c(COc2ccccc2O)[n+](C)c2ccccc21,10,4,-14,4,5,2
COc1cccc(CNc2nc3cc(-c4ccccc4)sc3c(=O)n2C)c1,63*,19,/,/,/,-4
C[C@@H]1CN([C@@H](C)CO)C(=O)c2cc(NC(=O)Nc3ccc(F)cc3)ccc2O[C@@H](C)CCCCO[C@@H]1CN(C)C(=O)C1CCCCC1,5[16.7 µM],13,/,/,/,/
CN1CCN(c2nc3c(c(=O)[nH]c(=O)n3C)n2Cc2ccc(Cl)cc2)CC1,11,5,-4,67*,4,3
C/C(=C/CCC(C)(O)C1CC[C@@]2(C)[C@@H]3CC=C4[C@@H](CC[C@H](O[C@H]5O[C@@H](CO)[C@H](O)[C@@H](O)[C@@H]5O)C4(C)C)[C@]3(C)C(=O)C[C@]12C)CO[C@@H]1O[C@H](CO)[C@@H](O)[C@H](O)[C@H]1O (stereo partly drawn),88*,-32,1,11,-3,3
COCC(=O)N1C[C@@H](C)[C@@H](OC)CN(C)C(=O)c2cc(NC(=O)c3ccccc3)ccc2OC[C@@H]1C,/,-42,/,/,/,/
O=C(C[C@H]1C=C[C@@H](NS(=O)(=O)c2ccccc2)[C@@H](CO)O1)NCc1ccncn1,-3[16.7 µM],-8,/,/,/,/
Cc1ccc(S(=O)(=O)Nc2ccc3c(c2)C(=O)N([C@H](C)CO)C[C@@H](C)[C@@H](CN(C)C(=O)Cc2ccccc2)OCCCC[C@@H](C)O3)cc1,-34[16.7 µM],1,/,/,/,/
SMILES,HIV Env fusion,PAX8 inh HTS,PfHsp90 set2,Rtt109 Vps75,Arr AP2 block,N-glyco inh
C[C@@H]1CN([C@H](C)CO)C(=O)c2cccc(NC(=O)Nc3ccc(C(F)(F)F)cc3)c2O[C@H]1CN(C)Cc1ccc(C(F)(F)F)cc1,59*[16.7 µM],-4,/,/,/,/
N=c1n(Cc2ccccc2)c2ccccc2n1CC(O)COc1ccc(Cl)cc1Cl (stereo not drawn),26,93*,-24,2,-8,-23
c1ccc(Nc2nc(NCc3ccco3)c3ccccc3n2)cc1,26,67*,14,-2,8,-10
C[C@@H]1CCCCO[C@@H](CN(C)C(=O)Nc2cccc3ccccc23)[C@H](C)CN([C@H](C)CO)C(=O)c2cc(NS(=O)(=O)c3ccccc3)ccc2O1,-7[16.7 µM],80*,/,/,/,/
COc1ccc(S(=O)(=O)Nc2ccc3c(c2)OC[C@H](C)NC[C@H](C)[C@@H](OC)CN(C)C3=O)cc1,-7[16.7 µM],/,/,/,/,/
O=C(/C=C/c1ccc2ccccc2n1)N1CCN(S(=O)(=O)c2ccc(F)cc2)CC1,18,68*,-20,-3,9,-7
O=C(c1nnsc1S(=O)(=O)c1ccc(Cl)cc1)N1CCOCC1,27,93*,20,-8,22,-19
CCCNc1nc2ccccc2n2c(C)nnc12,24,-41,18,14,20,40*
O=C(c1ccc2c(=O)n(C3CCCC3)c(=S)[nH]c2c1)N1CCc2ccccc21,5,/,109*,-7,9,1
CC(C)NC(=O)Nc1ccc2c(c1)C(=O)N([C@H](C)CO)C[C@@H](C)[C@H](CN(C)S(=O)(=O)c1ccc(F)cc1)O2,/,-2,/,/,/,/
C[C@H](CO)N1C[C@H](C)[C@H](CN(C)C(=O)C2CCCCC2)OCCCC[C@H](C)Oc2ccc(NS(=O)(=O)c3ccc(Cl)cc3)cc2C1=O,-135[16.7 µM],?,/,/,/,/
C=CCn1c(SCc2c(C)noc2C)nc2cc(C(=O)O)ccc2c1=O,-62,10,/,/,-7,4
CC(C)(C)[C@@H]1C=C(C(=O)N2CCCC2)O[C@H](OCc2ccc(CO)cc2)C1,-13[16.7 µM],-70,/,/,/,/
CCCC(=O)Nc1ccc2c(c1)OC[C@H](C)N(Cc1ccncc1)C[C@H](C)[C@H](OC)CN(C)C2=O,63*[16.7 µM],/,/,/,/,/
